Laboratory results from ChEMBL document CHEMBL1145129, “Design, synthesis, and anticancer properties of 4,4'-dihydroxybenzophenone-2,4-dinitrophenylhydrazone and analogues” (J Med Chem, 2003).
Converted amounts (≈) assume the structure as drawn.

Legend:
Melanoma tumor cell line [1] = assay: In vitro cytotoxicity against Human melanoma tumor cells; Not available.; assay type: functional, cell-based
Outline: (§1)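 Fresh surgical human tumor specimens minced to ≤0.1 mm fragments in RPMI-1640 with 10% FBS, streptomycin and penicillin (10⁶–10⁸ cells/mL), explanted into slide flasks. Exposed 24 h at 37 °C, 5% CO₂, to test agent 0.1–20 μg/mL (≥5 doses over 3 logs), in duplicate. Washed, recultured 7–14 days, fixed, HPF cell counts vs control; IC50 (SD) from percent growth.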

Homo sapiens [2] = organism: Homo sapiens; assay: In vitro cytotoxicity against Human lung tumor cells.; assay type: functional; outline: as §1
[3] = In vitro cytotoxicity in Human breast tumor cells; assay type: functional, cell-based; outline: as §1
Colon carcinoma cell = assay: In vitro cytotoxicity was tested in human colon tumor cells; assay type: functional, cell-based; outline: as §1
[4] = In vitro cytotoxicity in K 1735 M2 cell line; assay type: functional
MDA-MB-435 = assay: In vitro cytotoxicity in MDA-MB-435 cell line; assay type: functional, cell-based; conditions: Homo sapiens
Outline: (§2)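 Established tumor lines kept in RPMI-1640 with 10% fetal calf serum and penicillin/streptomycin at 36 °C, 10% CO₂. Seeded 2000–3000 cells/well; hydrazone-containing medium added after 18 h, then 36 h further culture. Viable cells read by MTT absorbance at 570 nm; cytostasis (%) = (1 − A_treated/A_control) × 100.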

[5] = In vitro cytotoxicity in KM 12 SM cell line; assay type: functional; conditions: Homo sapiens, KM12
Outline: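 Established lines kept in RPMI-1640 with 10% fetal calf serum and penicillin/streptomycin at 36 °C, 10% CO₂. Cells seeded at 2000–3000 cells/well, hydrazones added at several concentrations after 18 h, and exposed a further 36 h. Viable cells read by MTT absorbance at 570 nm; cytostasis (%) = (1 − A/B)×100 against untreated control.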

[6] = In vitro cytotoxicity in KM 12 C cell line; assay type: functional; conditions: Homo sapiens, KM12C; outline: as §2
[7] = In vitro cytotoxicity in MDA-MB-435/lung met cell line; assay type: functional; conditions: Homo sapiens; outline: as §2
[8] = In vitro cytotoxicity in KM 12L4 cell line; assay type: functional, cell-based; conditions: Homo sapiens; outline: as §2
[9] = In vitro cytotoxicity in SN 12 PM6 cell line; assay type: functional, cell-based; conditions: Homo sapiens; outline: as §2
[10] = tested on: breast cancer cells (Homo sapiens); assay: In vitro cytotoxicity in Human breast tumor cells
Homo sapiens [11] = organism: Homo sapiens; assay: In vitro cytotoxicity against Human lung tumor cells; Not available.; assay type: functional; outline: as §1
Homo sapiens [12] = organism: Homo sapiens; assay: In vitro cytotoxicity in Human ovary tumor cells; assay type: functional; conditions: Female gonad; outline: as §1
Melanoma tumor cell line [13] = assay: In vitro cytotoxicity against Human melanoma tumor cells.; assay type: functional, cell-based; outline: as §1

| SMILES | IC50 (Melanoma tumor cell line [1]) | IC50 (Homo sapiens [2]) [µg/mL] | IC50 [3] [µg/mL] | IC50 (Colon carcinoma cell) [µg/mL] | IC50 (Homo sapiens [11]) | IC50 (Homo sapiens [12]) [µg/mL] | IC50 (Melanoma tumor cell line [13]) [µg/mL] | also measured |
| --- | --- | --- | --- | --- | --- | --- | --- | --- |
| O=[N+]([O-])c1ccc(/N=N/c2c3cc(O)ccc3c(NNc3ccc([N+](=O)[O-])cc3[N+](=O)[O-])c3cc(O)ccc23)c([N+](=O)[O-])c1 | Not Active | 1 (≈ 1.67 µM) | 2.5 (≈ 4.16 µM) | 3.9 (≈ 6.5 µM) | – | – | – | – |
| O=[N+]([O-])c1ccc(/N=N/c2c3cccc(O)c3c(O)c3c(O)cccc23)c([N+](=O)[O-])c1 | Not Active | 0.12 (≈ 0.285 µM) | 0.03 (≈ 0.0714 µM) | 0.03 (≈ 0.0714 µM) | – | – | – | IC50 [4]: 0.02 µg/mL (≈ 0.0476 µM); IC50 (MDA-MB-435): 0.02 µg/mL (≈ 0.0476 µM); IC50 [5]: 0.05 µg/mL (≈ 0.119 µM); IC50 [6]: 0.03 µg/mL (≈ 0.0714 µM); IC50 [7]: 0.03 µg/mL (≈ 0.0714 µM); IC50 [8]: 0.02 µg/mL (≈ 0.0476 µM); IC50 [9]: 0.03 µg/mL (≈ 0.0714 µM) |
| O=[N+]([O-])c1ccccc1NN=C(c1ccc(O)cc1)c1ccc(O)cc1 | Not Active | – | – | 4.7 (≈ 13.5 µM) | Not Active | – | – | IC50 [10]: 3.9 µg/mL (≈ 11.2 µM) |
| C/C(=N\Nc1ccc([N+](=O)[O-])cc1)c1ccc(O)cc1 | Not Active | – | 5 (≈ 18.4 µM) | – | Not Active | 6 (≈ 22.1 µM) | – | – |
| CC(=O)Oc1cccc2c(/N=N/c3ccc([N+](=O)[O-])cc3[N+](=O)[O-])c3cccc(OC(C)=O)c3c(O)c12 | – | 0.1 (≈ 0.198 µM) | 0.04 (≈ 0.0793 µM) | 0.16 (≈ 0.317 µM) | – | 0.3 (≈ 0.595 µM) | 0.07 (≈ 0.139 µM) | IC50 [4]: 0.042 µg/mL (≈ 0.0833 µM); IC50 (MDA-MB-435): 0.041 µg/mL (≈ 0.0813 µM); IC50 [8]: 0.07 µg/mL (≈ 0.139 µM); IC50 [9]: 0.021 µg/mL (≈ 0.0416 µM) |
| CC(=O)c1ccc2c(c1)/C(=N\Nc1ccc([N+](=O)[O-])cc1[N+](=O)[O-])c1ccc(C(C)=O)cc1-2 | – | > 5 | > 5 | 0.7 (≈ 1.58 µM) | – | 0.9 (≈ 2.03 µM) | 0.5 (≈ 1.13 µM) | – |
| O=c1c2cccc3c2c(nn1-c1ccccc1[N+](=O)[O-])-c1ccccc1-3 | – | > 5 | > 5 | > 5 | – | > 5 | 0.4 (≈ 1.17 µM) | – |
| O=[N+]([O-])c1ccc(NN=c2c3ccccc3oc3ccccc23)c([N+](=O)[O-])c1 | – | > 10 | 0.04 (≈ 0.106 µM) | 0.05 (≈ 0.133 µM) | – | 0.05 (≈ 0.133 µM) | > 10 | – |
| O=[N+]([O-])c1ccc(NN=c2c3ccccc3[s+]([O-])c3ccccc23)c([N+](=O)[O-])c1 (configuration not stated) | – | > 10 | > 10 | > 10 | – | > 10 | > 10 | – |
| CC(=O)Oc1ccc(C(=NNc2ccc([N+](=O)[O-])cc2[N+](=O)[O-])c2ccc(OC(C)=O)cc2)cc1 | – | > 10 | – | > 10 | – | > 10 | > 10 | – |
| O=[N+]([O-])c1ccc(NN=C(c2ccccc2O)c2ccccc2O)c([N+](=O)[O-])c1 | – | 6 (≈ 15.2 µM) | – | 8 (≈ 20.3 µM) | – | 5 (≈ 12.7 µM) | > 5 | IC50 [10]: 4.7 µg/mL (≈ 11.9 µM) |
| Oc1ccc(C(=NNc2ccccc2)c2ccc(O)cc2)cc1 | – | > 10 | – | > 5 | – | 6.2 (≈ 20.4 µM) | 7 (≈ 23 µM) | IC50 [10]: > 5 µg/mL |
| Nc1ccc2c(/N=N/c3ccc([N+](=O)[O-])cc3[N+](=O)[O-])c3ccccc3c(O)c2c1N | Not Active | – | 5 (≈ 12 µM) | 5 (≈ 12 µM) | Not Active | 6 (≈ 14.3 µM) | – | – |
| CC(=O)Oc1cccc2c(/N=N/c3ccc([N+](=O)[O-])cc3[N+](=O)[O-])c3cccc(O)c3c(O)c12 | – | – | 0.05 (≈ 0.108 µM) | 0.03 (≈ 0.0649 µM) | Not Active | 0.4 (≈ 0.865 µM) | 0.097 (≈ 0.21 µM) | – |
| CC(=O)Oc1cccc2c1-c1nn(-c3ccccc3)c(=O)c3cccc(c13)C2=O | Not Active | – | > 5 | – | Not Active | > 10 | – | – |
| O=[N+]([O-])c1ccc(N/N=C(\c2ccc(O)cc2)c2ccc(Cl)cc2)c([N+](=O)[O-])c1 | Not Active | – | – | > 10 | Not Active | – | – | IC50 [10]: 8.7 µg/mL (≈ 21.1 µM) |
| C=CCOc1cccc2c(/N=N/c3ccc([N+](=O)[O-])cc3[N+](=O)[O-])c3cccc(OC(C)=O)c3c(O)c12 | Not Active | 0.07 (≈ 0.139 µM) | 0.1 (≈ 0.199 µM) | 0.08 (≈ 0.159 µM) | – | – | – | – |
| CN(C)c1ccc(C(=NNc2ccc([N+](=O)[O-])cc2[N+](=O)[O-])c2ccc(N(C)C)cc2)cc1 | – | – | 4.2 (≈ 9.36 µM) | 10 (≈ 22.3 µM) | Not Active | – | 5 (≈ 11.1 µM) | – |
